Measurements: ChEMBL document CHEMBL3861974, “Discovery of a Selective Aurora A Kinase Inhibitor by Virtual Screening” (J Med Chem, 2016)

Legend:
HeLa Kyoto = test: Increase in mitotic index in human HeLa Kyoto cells incubated for 20 hrs; assay type: functional, cell-based
Outline: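 HeLa Kyoto cells were incubated overnight with compound, and the fraction of mitotic cells was scored. The experiment was repeated twice; mean ± SD.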

Aurora kinase A = biological target: T1, Aurora kinase A (Homo sapiens, UniProt O14965); test: Inhibition of His-tagged human Aurora A kinase ([…] residues) expressed in Escherichia coli BL21 (DE3) Rosetta cells using biotinylated STK2 substrate incubated for 30 mins in presence of 0.002 uM TPX2 by HTRF assay
T1 sequence (O14965 whole entry): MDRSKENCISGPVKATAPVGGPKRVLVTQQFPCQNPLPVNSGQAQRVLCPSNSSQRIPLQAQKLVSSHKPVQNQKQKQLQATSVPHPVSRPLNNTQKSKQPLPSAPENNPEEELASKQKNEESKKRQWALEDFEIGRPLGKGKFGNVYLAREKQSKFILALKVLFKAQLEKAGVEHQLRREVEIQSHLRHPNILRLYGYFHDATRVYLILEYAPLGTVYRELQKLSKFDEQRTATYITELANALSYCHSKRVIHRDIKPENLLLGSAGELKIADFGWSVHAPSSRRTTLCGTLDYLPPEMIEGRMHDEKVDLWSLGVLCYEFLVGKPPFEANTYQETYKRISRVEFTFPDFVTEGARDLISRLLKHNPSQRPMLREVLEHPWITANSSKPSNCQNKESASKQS
Outline: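 Biochemical kinase inhibition was read by HTRF with 20 µM ATP. Aurora B was assayed as its complex with the activator INCENP. For Aurora A, IC50 curves were recorded at different TPX2 concentrations.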

[1] = biological target: Death-associated protein kinase 2 (Homo sapiens, UniProt Q9UIK4); test: Binding affinity to human DAPK2 expressed in Escherichia coli BL21 cells incubated for 1 hr by active site directed binding competition assay
Death-associated protein kinase 2, sequence (Q9UIK4 whole entry): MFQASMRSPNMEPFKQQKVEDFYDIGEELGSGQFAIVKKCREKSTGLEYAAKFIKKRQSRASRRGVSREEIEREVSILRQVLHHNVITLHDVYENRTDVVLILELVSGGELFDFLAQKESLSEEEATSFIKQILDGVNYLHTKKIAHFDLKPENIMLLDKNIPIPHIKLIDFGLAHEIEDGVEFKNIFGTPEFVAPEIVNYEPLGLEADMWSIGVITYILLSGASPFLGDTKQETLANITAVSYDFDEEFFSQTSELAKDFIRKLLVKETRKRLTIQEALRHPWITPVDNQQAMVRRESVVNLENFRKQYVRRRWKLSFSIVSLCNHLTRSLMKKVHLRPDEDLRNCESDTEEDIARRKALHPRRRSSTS
Outline: (§1)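 Kinome scan of 456 kinases using an active-site-directed binding competition assay, followed by determination of binding affinities (Kd). Aurora B in this scan was free enzyme without INCENP.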

[2] = biological target: T2, Phosphatidylinositol 5-phosphate 4-kinase type-2 gamma (Homo sapiens, UniProt Q8TBX8); test: Binding affinity to human PIP5K2C expressed in Escherichia coli BL21 cells incubated for 1 hr by active site directed binding competition assay; outline: as §1
T2 sequence (Q8TBX8 whole entry): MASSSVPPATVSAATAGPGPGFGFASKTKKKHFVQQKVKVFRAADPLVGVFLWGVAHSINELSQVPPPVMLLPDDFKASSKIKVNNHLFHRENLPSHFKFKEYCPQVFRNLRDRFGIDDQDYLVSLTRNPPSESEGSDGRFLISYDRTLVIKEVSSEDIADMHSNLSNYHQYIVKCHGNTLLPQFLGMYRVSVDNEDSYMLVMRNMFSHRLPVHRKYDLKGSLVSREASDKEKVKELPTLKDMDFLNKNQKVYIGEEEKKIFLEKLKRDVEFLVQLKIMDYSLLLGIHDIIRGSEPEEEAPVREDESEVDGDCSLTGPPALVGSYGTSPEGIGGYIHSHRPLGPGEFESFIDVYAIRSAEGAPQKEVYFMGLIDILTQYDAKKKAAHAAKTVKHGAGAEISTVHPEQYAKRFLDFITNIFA

[3] = biological target: Macrophage colony-stimulating factor 1 receptor (Homo sapiens, UniProt P07333); test: Binding affinity to auto-inhibited human CSF1R expressed in Escherichia coli BL21 cells incubated for 1 hr by active site directed binding competition assay; outline: as §1
Macrophage colony-stimulating factor 1 receptor, sequence (P07333 whole entry): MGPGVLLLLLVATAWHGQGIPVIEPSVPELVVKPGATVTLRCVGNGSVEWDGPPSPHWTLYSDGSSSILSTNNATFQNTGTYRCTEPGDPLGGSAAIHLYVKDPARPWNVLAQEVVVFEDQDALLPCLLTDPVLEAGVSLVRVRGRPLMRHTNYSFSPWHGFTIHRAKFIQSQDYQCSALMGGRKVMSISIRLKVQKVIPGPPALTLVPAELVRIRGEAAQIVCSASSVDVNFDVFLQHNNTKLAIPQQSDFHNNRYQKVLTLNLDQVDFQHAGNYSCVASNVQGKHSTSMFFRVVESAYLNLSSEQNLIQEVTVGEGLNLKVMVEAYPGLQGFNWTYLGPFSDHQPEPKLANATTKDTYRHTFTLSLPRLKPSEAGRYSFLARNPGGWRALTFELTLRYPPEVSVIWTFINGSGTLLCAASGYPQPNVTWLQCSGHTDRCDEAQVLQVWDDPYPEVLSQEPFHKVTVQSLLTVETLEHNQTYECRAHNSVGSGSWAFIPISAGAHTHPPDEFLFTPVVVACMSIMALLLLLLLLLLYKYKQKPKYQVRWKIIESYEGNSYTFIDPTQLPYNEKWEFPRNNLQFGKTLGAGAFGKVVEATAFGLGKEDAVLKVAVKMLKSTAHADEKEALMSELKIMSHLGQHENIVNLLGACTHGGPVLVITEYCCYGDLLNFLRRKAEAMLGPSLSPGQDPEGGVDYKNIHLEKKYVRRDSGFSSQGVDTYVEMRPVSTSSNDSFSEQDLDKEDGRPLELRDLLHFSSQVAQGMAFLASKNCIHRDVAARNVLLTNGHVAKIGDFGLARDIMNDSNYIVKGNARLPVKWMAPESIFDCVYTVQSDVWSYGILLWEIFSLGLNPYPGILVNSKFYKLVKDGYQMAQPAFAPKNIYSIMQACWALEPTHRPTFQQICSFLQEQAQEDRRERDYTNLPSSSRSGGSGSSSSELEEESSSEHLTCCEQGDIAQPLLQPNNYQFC

[4] = Glutathione reactivity at 30 uM assessed as GSH adduct formation after 24 hrs in presence of 5 mM GSH, pH 7.4 buffer at 37 degC by LC-MS method
Outline: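 Test compound at 30 µM was incubated with 5 mM GSH in H2O/CH3CN (4:1) at 37 °C and followed by LC-MS over 24 h. The GSH adduct was identified by MS. Parent was quantified by integrating its 310 nm absorption peak against 9-methylcarbazole as internal control. Values are the average of two independent experiments.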

[5] = biological target: Phosphatidylinositol 4,5-bisphosphate 3-kinase catalytic subunit gamma isoform (Homo sapiens, UniProt P48736); test: Binding affinity to human PIK3CG expressed in Escherichia coli BL21 cells incubated for 1 hr by active site directed binding competition assay; outline: as §1
Phosphatidylinositol 4,5-bisphosphate 3-kinase catalytic subunit gamma isoform, sequence (P48736 whole entry, canonical isoform): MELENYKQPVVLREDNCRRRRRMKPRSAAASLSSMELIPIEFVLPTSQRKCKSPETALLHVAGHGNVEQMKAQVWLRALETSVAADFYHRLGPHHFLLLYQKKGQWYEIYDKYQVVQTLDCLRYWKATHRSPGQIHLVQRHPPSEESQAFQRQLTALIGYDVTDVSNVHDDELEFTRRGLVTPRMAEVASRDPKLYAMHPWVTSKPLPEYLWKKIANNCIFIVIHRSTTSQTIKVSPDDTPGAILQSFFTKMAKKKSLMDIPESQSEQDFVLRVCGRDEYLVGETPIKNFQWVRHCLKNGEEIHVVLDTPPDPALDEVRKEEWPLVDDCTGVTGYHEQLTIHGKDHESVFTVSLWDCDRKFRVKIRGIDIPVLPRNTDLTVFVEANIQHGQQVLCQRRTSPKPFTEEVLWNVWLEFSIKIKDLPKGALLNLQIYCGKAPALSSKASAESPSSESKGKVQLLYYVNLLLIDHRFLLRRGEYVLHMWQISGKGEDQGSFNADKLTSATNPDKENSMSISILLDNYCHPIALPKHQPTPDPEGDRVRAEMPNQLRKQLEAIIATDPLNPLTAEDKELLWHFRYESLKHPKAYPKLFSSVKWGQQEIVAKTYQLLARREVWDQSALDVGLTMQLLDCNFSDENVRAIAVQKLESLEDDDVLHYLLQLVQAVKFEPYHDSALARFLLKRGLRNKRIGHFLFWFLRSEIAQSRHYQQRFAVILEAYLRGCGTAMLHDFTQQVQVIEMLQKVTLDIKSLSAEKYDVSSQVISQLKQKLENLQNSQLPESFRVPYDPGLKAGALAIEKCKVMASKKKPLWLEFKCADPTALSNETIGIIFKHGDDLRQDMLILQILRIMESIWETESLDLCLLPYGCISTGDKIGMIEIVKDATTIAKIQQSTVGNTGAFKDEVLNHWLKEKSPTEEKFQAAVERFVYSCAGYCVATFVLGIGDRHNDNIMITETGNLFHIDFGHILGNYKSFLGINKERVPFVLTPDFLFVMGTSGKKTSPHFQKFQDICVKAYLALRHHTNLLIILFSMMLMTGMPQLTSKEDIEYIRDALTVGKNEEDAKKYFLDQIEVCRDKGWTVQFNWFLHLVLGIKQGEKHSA

IC50 (Aurora kinase A): 1.7 nM | Kd [2]: 480 nM | Kd [3]: 120 nM | Kd [5]: 1500 nM
Structure (SMILES): CCc1ccc(/N=C2\S/C(=C\c3ccnc(Nc4ccc(C(=O)O)cn4)c3)C(=O)N2C)cc1
Activity (HeLa Kyoto): Dose-dependent effect | Kd [1]: 450 nM | Drug metabolism [4]: 50% | Stability [4]: Stable
